Calls of active or inactive are those of the source. The rule behind the calls is not given here.
Columns and labels:
[1] = system: PANC-1; assay: Cytotoxicity against human PANC1 cells after 48 hrs by MTT assay; type: functional, cell-based; conditions: PANC-1, 48 h
How it was run: (§1)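 Proliferation of human tumour lines obtained from ATCC: A549 lung adenocarcinoma (CCL-185), PANC-1 pancreatic (CRL-1469), AsPC-1 pancreatic (CRL-1682) and DLD-1 colorectal adenocarcinoma. The assay was run by a protocol described earlier.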

[2] = system: ASPC1; assay: Cytotoxicity against human AsPC1 cells after 48 hrs by MTT assay; type: functional, cell-based; conditions: ASPC1, 48 h; how it was run: as §1
[3] = system: DLD-1; assay: Cytotoxicity against human DLD1 cells after 48 hrs by MTT assay; type: functional, cell-based; conditions: DLD-1, 48 h; how it was run: as §1
[4] = Cytotoxicity against human NCI-ADR-RES cells after 48 hrs by MTT assay; type: functional, cell-based
[5] = system: A549; assay: Cytotoxicity against human A549 cells after 48 hrs by MTT assay; type: functional, cell-based; conditions: A549, 48 h; how it was run: as §1
[6] = system: Trypanosoma cruzi; assay: Antitrypanosomal activity against Trypanosoma cruzi Tulahuen assessed as parasite growth after 10 days by nephelometry; type: functional; conditions: 240 h
[7] = target: TCF4/beta-catenin (Homo sapiens) (UniProt P35222+Q9NQB0); assay: Inhibition of GST-tagged T cell factor4/[…] interaction assessed as reduction in alkaline phosphatase level; type: cell-based

Compound | IC50 [1] [µM] | IC50 [2] [µM] | IC50 [3] [µM] | IC50 [4] [µM] | IC50 [5] [µM] | GI50 [6] [µM] | inhibition [7]
C[C@]1(CO)CCC[C@]2(C)c3cc4c(cc3C=C[C@@H]12)C(=O)C=CC4=O | 13.8 | > 15.5 | 9.8 | > 15.5 | > 15.5 | – | –
CC1(C)CCC[C@@]2(C)c3cc4c(cc3CC[C@H]12)C(=O)C=CC4=O [CYCLOZONARONE] | – | – | – | – | – | 0.7 | –
C[C@]1(C=O)CCC[C@]2(C)c3cc4c(cc3C(=O)C[C@@H]12)C(=O)C=CC4=O | 6.1 | 6.1 | 3.7 | > 14.8 | > 14.8 | – | –
C[C@@]12CCC(=O)c3coc(c31)C(=O)c1cc3c(cc12)C(=O)C=CC3=O | – | – | – | – | – | – | inactive
